Laboratory results taken from ChEMBL document CHEMBL1671805, “Biotin ergopeptide probes for dopamine receptors” (J Med Chem, 2011).
pKd: −log10 of the molar value. Activity calls are given as the source filed them. The calls are words filed in the database; no cut-off is given here.

Assays:
[1] = Displacement of [3H]-YM09151-2 from dopamine D2 receptor high binding affinity site in lamb brain striatum membranes at 25 uM; assay type: cell membranes, Ovis aries, Membrane
Outline: (§1)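 Lamb striatal membranes (0.5 mg prot/mL) in 50 mM Tris-HCl pH 7.4 with 10 mM MgCl2 were incubated 2 h at 22 C. Radioligand was 0.9 nM [3H]-SCH23390 (D1) or 0.7 nM [3H]-YM09151-2 (D2). Screens used 25 μM compound; competition used increasing concentrations. Nonspecific binding was taken with 10 μM SCH23390 (D1) or raclopride (D2). Bound ligand was filtered and counted. KD values came from a two-state dimer receptor model fit.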

[2] = Displacement of [3H]-SCH23390 from dopamine D1 receptor low binding affinity site in lamb brain striatum membranes at 25 uM; assay type: cell membranes, Ovis aries, Membrane; outline: as §1
[3] = target: Metabotropic glutamate receptor 1 (Homo sapiens) (UniProt Q13255); test: Displacement of [3H]-quisqualic acid from mGlu1 receptor
Outline: (§2)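 Membranes were incubated with 27 nM [3H]-quisqualic acid for 2 h at 22 C in 50 mM Tris-HCl pH 7.4 with 10 mM MgCl2. Nonspecific binding was taken with 10 μM quisqualic acid. Bound ligand was filtered and counted.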

[4] = Displacement of [3H]-SCH23390 from dopamine D1 receptor high binding affinity site in lamb brain striatum membranes at 25 uM; assay type: cell membranes, Ovis aries, Membrane; outline: as §1
[5] = target: D(1A) dopamine receptor (Homo sapiens) (UniProt P21728); test: Agonist activity at human dopamine D1 receptor expressed in CHO cells assessed as decrease of Akt phosphorylation at Ser473; assay type: functional, cell-based
Outline: (§3)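 Transiently transfected CHO cells (human D1R for D1 lines, D2R for D2 lines; 2 μg cDNA, PEI) were serum-starved 16 h. They were optionally pretreated 5 min with 5 or 50 μM antagonist (SCH23390 for D1R, raclopride for D2R), then given increasing ligand concentrations for 5 min. Lysates were western-blotted for phospho-ERK1/2 or P-Ser473Akt, normalized to total ERK. Mean ± SEM of four independent experiments.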

[6] = target: D(2) dopamine receptor (Homo sapiens) (UniProt P14416); test: Agonist activity at human dopamine D2 receptor expressed in CHO cells assessed as decrease of Akt phosphorylation at Ser473; assay type: functional, cell-based; outline: as §3
[7] = target: T1, D(3) dopamine receptor (Homo sapiens, UniProt P35462); test: Displacement of [3H]-raclopride from human dopamine D3 receptor low binding affinity site expressed in CHO cells; assay type: cell-based
Outline: (§4)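 Membranes (0.5 mg prot/mL) from CHO cells transiently transfected with 2 μg human D3R cDNA were incubated with 4 nM [3H]-raclopride and increasing competitor for 2 h at 22 C in Tris-HCl pH 7.4 with 10 mM MgCl2. Nonspecific binding was taken with 10 μM raclopride. High- and low-affinity KD values came from a two-state dimer receptor model fit. Triplicate.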

[8] = target: D(2) dopamine receptor (Homo sapiens) (UniProt P14416); test: Agonist activity at human dopamine D2 receptor expressed in CHO cells assessed as decrease of Akt phosphorylation at Ser473 in presence of raclopride; assay type: functional, cell-based; outline: as §3
[9] = target: D(1A) dopamine receptor (Homo sapiens) (UniProt P21728); test: Agonist activity at human dopamine D1 receptor expressed in CHO cells assessed as increase of ERK1/2 phosphorylation in presence of SCH23390; assay type: functional, cell-based; outline: as §3
[10] = target: D(1A) dopamine receptor (Homo sapiens) (UniProt P21728); test: Agonist activity at human dopamine D1 receptor expressed in CHO cells assessed as increase of ERK1/2 phosphorylation; assay type: functional, cell-based; outline: as §3
[11] = Displacement of [3H]-YM09151-2 from dopamine D2 receptor low binding affinity site in lamb brain striatum membranes at 25 uM; assay type: cell membranes, Ovis aries, Membrane; outline: as §1
[12] = target: Metabotropic glutamate receptor 5 (Homo sapiens) (UniProt P41594); test: Displacement of [3H]-quisqualic acid from mGlu5 receptor; outline: as §2
[13] = target: D(2) dopamine receptor (Homo sapiens) (UniProt P14416); test: Agonist activity at human dopamine D2 receptor expressed in CHO cells assessed as increase of ERK1/2 phosphorylation; assay type: functional, cell-based; outline: as §3
[14] = target: Histamine H3 receptor (Homo sapiens) (UniProt Q9Y5N1); test: Displacement of [3H]-RAMH from histamine H3 receptor
Outline: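 Membranes were incubated with 2.5 nM [3H]-RAMH for 2 h at 22 C in 50 mM Tris-HCl pH 7.4 with 10 mM MgCl2. Nonspecific binding was taken with 10 μM RAMH. Bound ligand was filtered and counted.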

[15] = target: Cannabinoid receptor 1 (Homo sapiens) (UniProt P21554); test: Displacement of [3H]-CP55940 from CB1 receptor
Outline: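 Membranes in siliconated tubes were incubated with 0.5 nM [3H]-CP 55940 for 2 h at 22 C in Tris-HCl pH 7.4 with 10 mM MgCl2 and 1 mg/mL fatty acid-free BSA. BSA was also in the filter presoak and wash. Nonspecific binding was taken with 10 μM CP55940.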

[16] = target: T1, D(3) dopamine receptor; test: Displacement of [3H]-raclopride from human dopamine D3 receptor high binding affinity site expressed in CHO cells; assay type: cell-based; outline: as §4
[17] = target: D(2) dopamine receptor (Homo sapiens) (UniProt P14416); test: Agonist activity at human dopamine D2 receptor expressed in CHO cells assessed as increase of ERK1/2 phosphorylation in presence of raclopride; assay type: functional, cell-based; outline: as §3
[18] = target: D(1A) dopamine receptor (Homo sapiens) (UniProt P21728); test: Agonist activity at human dopamine D1 receptor expressed in CHO cells assessed as decrease of Akt phosphorylation at Ser473 in presence of SCH23390; assay type: functional, cell-based; outline: as §3
[19] = target: Somatostatin receptor type 5 (Homo sapiens) (UniProt P35346); test: Displacement of [125I]-Tyr11-somatostatin 14 from SST5 receptor
Outline: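 Membranes were incubated with 0.1 nM [125I]-Tyr11-somatostatin 14 for 3 h at 22 C in 50 mM Tris-HCl pH 7.4 with 10 mM MgCl2. Nonspecific binding was taken with 100 nM somatostatin. Bound ligand was separated by filtration and counted.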

Chain of D(2) dopamine receptor (Homo sapiens) (P14416 whole entry): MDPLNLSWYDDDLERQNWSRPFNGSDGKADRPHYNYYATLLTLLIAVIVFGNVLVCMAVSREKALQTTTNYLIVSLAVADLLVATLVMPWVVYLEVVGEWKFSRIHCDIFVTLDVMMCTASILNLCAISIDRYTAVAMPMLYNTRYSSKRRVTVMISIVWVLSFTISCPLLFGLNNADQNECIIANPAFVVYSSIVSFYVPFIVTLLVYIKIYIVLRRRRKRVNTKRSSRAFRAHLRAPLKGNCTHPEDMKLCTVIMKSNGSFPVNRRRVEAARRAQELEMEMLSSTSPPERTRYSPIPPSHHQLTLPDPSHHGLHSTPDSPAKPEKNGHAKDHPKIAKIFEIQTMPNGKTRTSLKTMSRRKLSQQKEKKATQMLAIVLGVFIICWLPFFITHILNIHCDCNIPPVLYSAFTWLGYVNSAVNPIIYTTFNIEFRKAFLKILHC
Chain of D(1A) dopamine receptor (Homo sapiens) (P21728 whole entry): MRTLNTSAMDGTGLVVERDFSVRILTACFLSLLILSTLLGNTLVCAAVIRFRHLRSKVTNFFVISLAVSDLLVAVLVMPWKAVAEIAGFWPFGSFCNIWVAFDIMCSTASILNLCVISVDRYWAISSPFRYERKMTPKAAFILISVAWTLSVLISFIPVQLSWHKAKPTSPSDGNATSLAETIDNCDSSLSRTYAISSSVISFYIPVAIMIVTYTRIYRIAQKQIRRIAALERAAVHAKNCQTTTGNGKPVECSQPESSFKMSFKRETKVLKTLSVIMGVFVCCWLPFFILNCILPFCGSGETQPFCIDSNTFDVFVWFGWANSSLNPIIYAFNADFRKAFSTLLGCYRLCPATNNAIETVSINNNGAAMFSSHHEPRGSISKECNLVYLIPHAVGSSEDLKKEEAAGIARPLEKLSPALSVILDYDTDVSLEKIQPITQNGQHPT
T1 sequence (P35462 whole entry): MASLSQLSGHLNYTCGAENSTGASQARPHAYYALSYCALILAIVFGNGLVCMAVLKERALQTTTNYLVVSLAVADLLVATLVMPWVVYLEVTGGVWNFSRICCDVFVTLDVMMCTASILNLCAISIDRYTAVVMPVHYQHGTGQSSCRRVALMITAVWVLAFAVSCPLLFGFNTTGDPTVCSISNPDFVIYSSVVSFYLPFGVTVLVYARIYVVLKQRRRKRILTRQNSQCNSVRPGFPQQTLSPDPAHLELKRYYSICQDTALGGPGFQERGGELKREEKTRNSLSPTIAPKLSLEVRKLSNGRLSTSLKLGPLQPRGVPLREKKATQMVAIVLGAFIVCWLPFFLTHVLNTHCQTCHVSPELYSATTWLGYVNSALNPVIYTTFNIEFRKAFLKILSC
Chain of Histamine H3 receptor (Homo sapiens) (Q9Y5N1 whole entry): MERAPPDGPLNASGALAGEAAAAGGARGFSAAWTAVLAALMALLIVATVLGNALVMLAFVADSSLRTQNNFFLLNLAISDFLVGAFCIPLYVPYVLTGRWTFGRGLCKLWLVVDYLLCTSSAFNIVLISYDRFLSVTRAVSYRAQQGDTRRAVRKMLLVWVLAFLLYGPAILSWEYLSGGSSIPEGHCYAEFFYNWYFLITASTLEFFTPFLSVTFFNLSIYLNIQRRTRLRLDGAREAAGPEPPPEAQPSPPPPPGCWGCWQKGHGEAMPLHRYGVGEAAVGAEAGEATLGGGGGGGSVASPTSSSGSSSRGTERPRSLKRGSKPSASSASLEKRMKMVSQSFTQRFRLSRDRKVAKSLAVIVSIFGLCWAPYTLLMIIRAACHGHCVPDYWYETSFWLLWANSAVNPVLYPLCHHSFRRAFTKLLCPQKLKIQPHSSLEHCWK
Chain of Somatostatin receptor type 5 (Homo sapiens) (P35346 whole entry): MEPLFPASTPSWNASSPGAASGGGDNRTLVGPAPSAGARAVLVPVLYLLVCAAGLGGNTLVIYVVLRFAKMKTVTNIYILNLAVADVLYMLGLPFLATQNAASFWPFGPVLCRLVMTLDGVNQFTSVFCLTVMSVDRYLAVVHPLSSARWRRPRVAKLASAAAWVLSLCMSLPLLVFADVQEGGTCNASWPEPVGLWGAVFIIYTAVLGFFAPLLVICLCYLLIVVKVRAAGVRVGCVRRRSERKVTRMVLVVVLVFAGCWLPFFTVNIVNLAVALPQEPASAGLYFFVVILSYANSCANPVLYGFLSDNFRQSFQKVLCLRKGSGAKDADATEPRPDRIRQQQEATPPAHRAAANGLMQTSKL
Chain of Metabotropic glutamate receptor 5 (Homo sapiens) (P41594 21-1212 limits assumed): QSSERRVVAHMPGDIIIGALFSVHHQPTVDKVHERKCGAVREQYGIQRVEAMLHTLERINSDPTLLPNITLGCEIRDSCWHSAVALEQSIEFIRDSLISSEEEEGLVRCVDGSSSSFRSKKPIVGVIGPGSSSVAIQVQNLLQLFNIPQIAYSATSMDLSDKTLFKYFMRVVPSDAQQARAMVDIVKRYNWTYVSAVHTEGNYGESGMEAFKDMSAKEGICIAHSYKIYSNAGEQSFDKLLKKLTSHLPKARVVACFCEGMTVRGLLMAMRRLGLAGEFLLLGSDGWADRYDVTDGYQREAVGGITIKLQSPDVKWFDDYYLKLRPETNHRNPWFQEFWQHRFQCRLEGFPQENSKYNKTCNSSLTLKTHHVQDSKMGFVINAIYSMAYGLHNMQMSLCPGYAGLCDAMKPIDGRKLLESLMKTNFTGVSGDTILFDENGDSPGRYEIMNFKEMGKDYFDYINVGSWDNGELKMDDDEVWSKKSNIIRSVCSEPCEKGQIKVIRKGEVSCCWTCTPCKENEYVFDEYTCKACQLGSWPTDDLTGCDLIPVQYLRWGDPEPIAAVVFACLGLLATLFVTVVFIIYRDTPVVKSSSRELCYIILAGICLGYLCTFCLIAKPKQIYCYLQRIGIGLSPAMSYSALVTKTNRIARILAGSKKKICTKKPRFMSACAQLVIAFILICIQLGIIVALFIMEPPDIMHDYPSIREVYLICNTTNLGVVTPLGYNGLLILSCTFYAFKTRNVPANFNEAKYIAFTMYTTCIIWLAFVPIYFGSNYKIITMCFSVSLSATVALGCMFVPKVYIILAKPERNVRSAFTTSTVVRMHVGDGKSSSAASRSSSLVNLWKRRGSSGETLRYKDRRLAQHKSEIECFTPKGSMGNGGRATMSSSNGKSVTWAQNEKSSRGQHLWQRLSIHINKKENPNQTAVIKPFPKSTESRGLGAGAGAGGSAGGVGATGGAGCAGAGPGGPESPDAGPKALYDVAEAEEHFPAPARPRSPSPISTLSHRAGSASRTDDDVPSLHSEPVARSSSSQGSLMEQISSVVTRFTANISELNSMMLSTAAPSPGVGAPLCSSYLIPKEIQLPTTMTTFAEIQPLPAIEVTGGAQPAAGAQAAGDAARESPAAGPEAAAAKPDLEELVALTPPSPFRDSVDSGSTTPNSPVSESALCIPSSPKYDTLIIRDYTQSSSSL
Chain of Cannabinoid receptor 1 (Homo sapiens) (P21554 whole entry): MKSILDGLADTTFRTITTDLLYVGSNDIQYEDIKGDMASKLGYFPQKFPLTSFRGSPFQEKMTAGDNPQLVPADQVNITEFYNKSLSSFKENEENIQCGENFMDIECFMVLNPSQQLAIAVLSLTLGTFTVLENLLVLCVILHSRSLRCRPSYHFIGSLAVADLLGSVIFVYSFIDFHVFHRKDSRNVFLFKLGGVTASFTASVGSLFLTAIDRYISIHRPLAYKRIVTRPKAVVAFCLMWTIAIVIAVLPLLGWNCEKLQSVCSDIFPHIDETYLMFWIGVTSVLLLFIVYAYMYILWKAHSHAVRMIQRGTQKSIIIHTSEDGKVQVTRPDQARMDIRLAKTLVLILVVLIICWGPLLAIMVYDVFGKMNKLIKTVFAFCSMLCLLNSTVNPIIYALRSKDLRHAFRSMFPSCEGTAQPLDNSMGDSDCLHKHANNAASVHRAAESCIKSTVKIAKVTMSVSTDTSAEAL
Chain of Metabotropic glutamate receptor 1 (Homo sapiens) (Q13255 19-1194 limits assumed): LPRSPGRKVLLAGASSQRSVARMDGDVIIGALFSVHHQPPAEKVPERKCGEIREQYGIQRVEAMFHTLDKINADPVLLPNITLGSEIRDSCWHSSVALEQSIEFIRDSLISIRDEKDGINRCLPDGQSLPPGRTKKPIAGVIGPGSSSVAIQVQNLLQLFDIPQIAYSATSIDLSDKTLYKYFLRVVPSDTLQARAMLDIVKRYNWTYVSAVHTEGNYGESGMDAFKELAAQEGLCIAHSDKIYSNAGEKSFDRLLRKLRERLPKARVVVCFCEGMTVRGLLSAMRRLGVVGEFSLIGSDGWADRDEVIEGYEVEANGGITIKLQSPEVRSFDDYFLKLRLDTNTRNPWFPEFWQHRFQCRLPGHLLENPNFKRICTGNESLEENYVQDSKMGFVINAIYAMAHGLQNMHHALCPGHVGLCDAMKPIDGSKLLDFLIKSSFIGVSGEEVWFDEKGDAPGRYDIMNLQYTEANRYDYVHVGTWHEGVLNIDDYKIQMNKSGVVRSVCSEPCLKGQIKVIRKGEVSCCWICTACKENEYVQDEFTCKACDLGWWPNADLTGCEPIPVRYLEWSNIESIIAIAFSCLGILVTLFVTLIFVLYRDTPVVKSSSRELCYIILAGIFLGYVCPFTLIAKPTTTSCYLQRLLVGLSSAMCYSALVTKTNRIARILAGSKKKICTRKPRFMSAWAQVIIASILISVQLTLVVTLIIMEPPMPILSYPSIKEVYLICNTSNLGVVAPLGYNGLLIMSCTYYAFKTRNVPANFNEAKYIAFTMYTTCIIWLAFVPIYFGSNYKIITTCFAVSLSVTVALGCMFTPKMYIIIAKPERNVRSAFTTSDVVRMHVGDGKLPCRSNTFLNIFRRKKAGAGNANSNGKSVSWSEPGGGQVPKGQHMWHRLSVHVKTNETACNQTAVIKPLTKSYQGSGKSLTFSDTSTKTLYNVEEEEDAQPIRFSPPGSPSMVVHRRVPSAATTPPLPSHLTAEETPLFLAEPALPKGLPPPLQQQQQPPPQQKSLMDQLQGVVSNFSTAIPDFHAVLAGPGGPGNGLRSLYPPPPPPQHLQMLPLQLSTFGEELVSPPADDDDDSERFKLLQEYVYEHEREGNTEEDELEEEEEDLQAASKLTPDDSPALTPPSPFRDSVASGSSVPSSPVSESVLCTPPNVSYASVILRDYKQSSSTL

With `CN1C[C@H](C(=O)N[C@@H](Cc2ccc([N+](=O)[O-])cc2)C(=O)N[C@@H](Cc2ccc(F)cc2)C(=O)N2CCCC(C(=O)NCCCCCC(=O)NCCCC[C@H](NC(=O)CCCC[C@H]3SC[C@H]4NC(=O)N[C@H]43)C(N)=O)C2)C=C2c3cccc4[nH]cc(c34)C[C@H]21` (some centres undefined) as the compound, how does the pKd [1] read?
The pKd was 7.77.

What about the pKd [2] of the same compound?
The pKd was 5.82.

And the Activity [3]?
The Activity was “inactive”.

And the pKd [4]?
Its pKd is 7.25.

And the Activity [5]?
The Activity was “Dose-dependent effect”.

What about the Activity [6] of the same compound?
The Activity was “Dose-dependent effect”.

What about the pKd [7] of the same compound?
The pKd was 7.03.

What about the Activity [8] of the same compound?
Its Activity is “inactive”.

And the Activity [9]?
Its Activity is “inactive”.

And the Activity [10]?
Its Activity is “Dose-dependent effect”.

And the pKd [11]?
Its pKd is 5.05.

What about the Activity [12] of the same compound?
The Activity was “inactive”.

And the Activity [13]?
The Activity was “Dose-dependent effect”.

And the Activity [14]?
The Activity was “inactive”.

And the Activity [15]?
The Activity was “inactive”.

What about the pKd [16] of the same compound?
Its pKd is 7.64.

What about the Activity [17] of the same compound?
The Activity was “inactive”.

What about the Activity [18] of the same compound?
The Activity was “inactive”.

And the Activity [19]?
Its Activity is “inactive”.
